Laboratory results from ChEMBL document CHEMBL4138092, “Antibacterial activity and mechanism of action of the benzazole acrylonitrile-based compounds: In vitro, spectroscopic, and docking studies” (2017).
In brackets after ≈: the same amount, converted by molar mass. Activity calls are given as the source filed them. The rule behind the calls is not given here.

What was measured:
Staphylococcus aureus [1] = experiment: Antibacterial activity against Staphylococcus aureus ATCC 25923 after 24 hrs by agar well diffusion method; type: functional; settings: ATCC 25923, 24 h
[2] = test system: Bifidobacterium longum subsp. infantis; experiment: Inhibition of beta-lactamase in Bifidobacterium infantis assessed as potentiation of amoxicillin induced antibacterial activity at 5% amoxicillin to compound dilution after 24 hrs by agar well diffusion method
Outline: (§1)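 Amoxicillin (1.0 µg/ml) was combined with test compound and diluted to 100, 80, 60, 40, 10 and 5%. The mixtures were serially diluted in sterile water, and 100 µl was added to 900 µl nutrient broth. Tubes were inoculated with 10 µl of 10⁵ cells/ml and held 24 h at 37±1 °C. Growth/no growth was scored visually. Controls were bacteria in broth alone and sterile broth alone.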

[3] = molecular target: Beta-lactamase (Staphylococcus aureus) (UniProt P00807); experiment: Inhibition of beta-lactamase in Staphylococcus aureus ATCC 25923 assessed as potentiation of amoxicillin induced antibacterial activity at 10 to 100% amoxicillin to compound dilution after 24 hrs by agar well diffusion method; outline: as §1
[4] = molecular target: Beta-lactamase (Pseudomonas aeruginosa) (UniProt Q8RL90); experiment: Inhibition of beta-lactamase in Pseudomonas aeruginosa ATCC 27853 assessed as potentiation of amoxicillin induced antibacterial activity after 24 hrs by agar well diffusion method; outline: as §1
[5] = test system: Bifidobacterium longum subsp. infantis; experiment: Inhibition of beta-lactamase in Bifidobacterium infantis assessed as potentiation of amoxicillin induced antibacterial activity by measuring amoxicillin MIC after 24 hrs by agar well diffusion method (reference value: 1.5 ug/ml); outline: as §1
Bifidobacterium longum = experiment: Antibacterial activity against Bifidobacterium infantis after 24 hrs by agar well diffusion method; type: functional, Bifidobacterium longum subsp. infantis
Pseudomonas aeruginosa [6] = experiment: Antibacterial activity against Pseudomonas aeruginosa ATCC 27853 after 24 hrs by agar well diffusion method; type: functional; settings: ATCC 27853, 24 h
[7] = molecular target: Beta-lactamase (Staphylococcus aureus) (UniProt P00807); experiment: Inhibition of beta-lactamase in Staphylococcus aureus ATCC 25923 assessed as potentiation of amoxicillin induced antibacterial activity at 5% amoxicillin to compound dilution after 24 hrs by agar well diffusion method; outline: as §1
[8] = molecular target: Beta-lactamase (Pseudomonas aeruginosa) (UniProt Q79MP6); experiment: Inhibition of beta-lactamase in Pseudomonas aeruginosa ATCC 27853 assessed as potentiation of amoxicillin induced antibacterial activity by measuring amoxicillin MIC after 24 hrs by agar well diffusion method (reference value: 1 ug/ml); outline: as §1
[9] = molecular target: Beta-lactamase (Pseudomonas aeruginosa) (UniProt Q8RL90); experiment: Inhibition of beta-lactamase in Pseudomonas aeruginosa ATCC 27853 assessed as potentiation of amoxicillin induced antibacterial activity at 5% amoxicillin to compound dilution after 24 hrs by agar well diffusion method; outline: as §1
[10] = test system: Bifidobacterium longum subsp. infantis; experiment: Inhibition of beta-lactamase in Bifidobacterium infantis assessed as potentiation of amoxicillin induced antibacterial activity at 10 to 100% amoxicillin to compound dilution after 24 hrs by agar well diffusion method; outline: as §1
[11] = molecular target: Beta-lactamase (Staphylococcus aureus) (UniProt P00807); experiment: Inhibition of beta-lactamase in Staphylococcus aureus ATCC 25923 assessed as potentiation of amoxicillin induced antibacterial activity by measuring amoxicillin MIC after 24 hrs by agar well diffusion method (reference value: 1.5 ug/ml); outline: as §1
[12] = molecular target: Beta-lactamase (Staphylococcus aureus) (UniProt P00807); experiment: Inhibition of beta-lactamase in Staphylococcus aureus ATCC 25923 assessed as potentiation of amoxicillin induced antibacterial activity after 24 hrs by agar well diffusion method; outline: as §1
[13] = test system: Escherichia coli ATCC 25922; experiment: Inhibition of beta-lactamase in Escherichia coli ATCC 25922 assessed as potentiation of amoxicillin induced antibacterial activity at 10 to 100% amoxicillin to compound dilution after 24 hrs by agar well diffusion method; outline: as §1
Bacillus spizizenii [14] = experiment: Antibacterial activity against Bacillus subtilis ATCC 6633 after 24 hrs by agar well diffusion method; type: functional; settings: ATCC 6633, 24 h
[15] = test system: Bifidobacterium longum subsp. infantis; experiment: Inhibition of beta-lactamase in Bifidobacterium infantis assessed as potentiation of amoxicillin induced antibacterial activity after 24 hrs by agar well diffusion method; outline: as §1
Escherichia coli [16] = experiment: Antibacterial activity against Escherichia coli ATCC 25922 after 24 to 48 hrs by agar well diffusion method; type: functional
Outline: (§2)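 Mueller Hinton agar plates spread with bacteria (10⁶ cells/ml). Wells were filled with 50 µl of compound and incubated at 37 °C for 24–48 h. The inhibition zone diameter (mm) was measured with a transparent scale. Amoxicillin 5.0 mg/ml at 50 µl/well served as the positive control.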

Pseudomonas aeruginosa [17] = experiment: Antibacterial activity against Pseudomonas aeruginosa ATCC 27853 after 24 to 48 hrs by agar well diffusion method; type: functional; outline: as §2
[18] = test system: Escherichia coli ATCC 25922; experiment: Inhibition of beta-lactamase in Escherichia coli ATCC 25922 assessed as potentiation of amoxicillin induced antibacterial activity at 5% amoxicillin to compound dilution after 24 hrs by agar well diffusion method; outline: as §1
[19] = molecular target: Beta-lactamase (Escherichia coli) (UniProt Q53TY8); experiment: Binding affinity to Escherichia coli beta-lactamase in phosphate buffer at pH 7.4 at 6 10^-5M after 3 mins by UV-vis spectroscopic analysis
Outline: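 Compound at 6 × 10^-5 M in 0.01 M phosphate buffer pH 7.4 was titrated with 10 µl aliquots of 1 × 10^-6 M β-lactamase. Absorbance spectra were recorded at 200–700 nm after 3 min equilibration per addition, continuing until no further change (saturation).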

[20] = molecular target: Beta-lactamase (Escherichia coli) (UniProt Q53TY8); experiment: Binding affinity to Escherichia coli beta-lactamase assessed as chemical shift in phosphate buffer at pH 7.4 after 60 mins by NMR analysis
[21] = molecular target: Beta-lactamase (Escherichia coli) (UniProt Q53TY8); experiment: Binding affinity to Escherichia coli beta-lactamase in phosphate buffer at pH 7.4 at 6 10^-5M by CD spectral analysis
Outline: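 Successive additions of compound (6 × 10^-5 M) were made to 1.0 mL β-lactamase in phosphate buffer pH 7.4. CD spectra were recorded at 25 °C over 200–700 nm, scan speed 50 nm/min, bandwidth 1 nm.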

[22] = test system: Escherichia coli ATCC 25922; experiment: Inhibition of beta-lactamase in Escherichia coli ATCC 25922 assessed as potentiation of amoxicillin induced antibacterial activity by measuring amoxicillin MIC after 24 hrs by agar well diffusion method (reference value: 1.5 ug/ml); outline: as §1
Bacillus spizizenii [23] = experiment: Antibacterial activity against Bacillus subtilis ATCC 6633 after 24 to 48 hrs by agar well diffusion method; type: functional; outline: as §2
[24] = molecular target: Beta-lactamase (Escherichia coli) (UniProt Q53TY8); experiment: Binding affinity to Escherichia coli beta-lactamase in phosphate buffer at pH 7.4 at 6 10^-5M after 3 mins by fluorescence titration analysis
Outline: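 Fixed compound concentration in phosphate buffer pH 7.4, titrated with 10 µl additions of 1 × 10^-6 M β-lactamase. Excitation was 280 or 290 nm depending on compound, with emission scanned 300–600 nm and slits 5–10 nm. Readings followed 3 min equilibration per addition in a 1 cm quartz cell, continuing to saturation.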

Staphylococcus aureus [25] = experiment: Antibacterial activity against Staphylococcus aureus ATCC 25923 after 24 to 48 hrs by agar well diffusion method; type: functional; outline: as §2
[26] = molecular target: Beta-lactamase (Pseudomonas aeruginosa) (UniProt Q79MP6); experiment: Inhibition of beta-lactamase in Pseudomonas aeruginosa ATCC 27853 assessed as potentiation of amoxicillin induced antibacterial activity at 10 to 100% amoxicillin to compound dilution after 24 hrs by agar well diffusion method; outline: as §1
Escherichia coli [27] = experiment: Antibacterial activity against Escherichia coli ATCC 25922 after 24 hrs by agar well diffusion method; type: functional; settings: ATCC 25922, 24 h
[28] = test system: Escherichia coli ATCC 25922; experiment: Inhibition of beta-lactamase in Escherichia coli ATCC 25922 assessed as potentiation of amoxicillin induced antibacterial activity after 24 hrs by agar well diffusion method; outline: as §1
Escherichia coli [29] = experiment: Induction of morphological changes in Escherichia coli ATCC 25922 assessed as cell crack at 0.2 ppm after 2 hrs by uranyl acetate staining based transmission electron microscopic analysis; type: functional, organism-based
Outline: (§3)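 E. coli was exposed for 2 h, alongside untreated controls processed identically. Pellets were fixed in Karnovsky's fixative (2% paraformaldehyde, 2.5% glutaraldehyde) for 3–4 h at 25 °C, then washed in 0.1 M phosphate pH 7.2. Cells were adsorbed onto formvar-carbon copper grids and stained 5 min in […] aqueous uranyl acetate. Grids were imaged by TEM at 80 kV.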

Escherichia coli [30] = experiment: Induction of morphological changes in Escherichia coli ATCC 25922 assessed as cell rupture at 0.2 ppm after 2 hrs by uranyl acetate staining based transmission electron microscopic analysis; type: functional, organism-based; outline: as §3
Escherichia coli [31] = experiment: Induction of morphological changes in Escherichia coli ATCC 25922 assessed as cell damage at 0.2 ppm after 2 hrs by uranyl acetate staining based transmission electron microscopic analysis; type: functional, organism-based; outline: as §3

| Compound | MIC (Staphylococcus aureus [1]) [µg/mL] | inhibition [2] | inhibition [3] | fractional inhibitory concentration index (FICI) [4] | MIC [5] [µg/mL] | MIC (Bifidobacterium longum) [µg/mL] | MIC (Pseudomonas aeruginosa [6]) [µg/mL] | inhibition [7] | MIC [8] [µg/mL] | inhibition [9] | inhibition [10] | MIC [11] [µg/mL] | fractional inhibitory concentration index (FICI) [12] | inhibition [13] | MIC (Bacillus spizizenii [14]) [µg/mL] | fractional inhibitory concentration index (FICI) [15] | inhibition zone (IZ) (Escherichia coli [16]) [mm] | inhibition zone (IZ) (Pseudomonas aeruginosa [17]) [mm] | inhibition [18] | Activity [19] | also measured |
| --- | --- | --- | --- | --- | --- | --- | --- | --- | --- | --- | --- | --- | --- | --- | --- | --- | --- | --- | --- | --- | --- |
| N#C/C(=C\c1cnc(Nc2ccc(Cl)cc2)nc1)c1nc2ccccc2[nH]1 | 9 (≈ 24.1 µM) | inactive | Active | 0.2 | 0.9 | 9 (≈ 24.1 µM) | 9 (≈ 24.1 µM) | inactive | 1.3 | inactive | Active | 0.9 | 0.2 | Active | 13 (≈ 34.9 µM) | 0.2 | 40 | 28 | inactive | Active | Activity [20]: Active; Activity [21]: Active; MIC [22]: 0.9 µg/mL; inhibition zone (IZ) (Bacillus spizizenii [23]): 40 mm; Activity [24]: Active; inhibition zone (IZ) (Staphylococcus aureus [25]): 32 mm; inhibition [26]: Active; MIC (Escherichia coli [27]): 9 µg/mL (≈ 24.1 µM); fractional inhibitory concentration index (FICI) [28]: 0.2 |
| N#C/C(=C\c1cnc(N)nc1N)c1nc2ccccc2s1 | 8 (≈ 27.2 µM) | inactive | Active | 0.2 | 0.1 | 1 (≈ 3.4 µM) | 1 (≈ 3.4 µM) | inactive | 0.8 | inactive | Active | 0.8 | 0.2 | Active | 8 (≈ 27.2 µM) | 0.2 | 47 | 28 | inactive | Active | Activity (Escherichia coli [29]): Active; Activity (Escherichia coli [30]): Active; Activity (Escherichia coli [31]): Active; Activity [21]: Active; MIC [22]: 0.1 µg/mL; inhibition zone (IZ) (Bacillus spizizenii [23]): 40 mm; Activity [24]: Active; inhibition zone (IZ) (Staphylococcus aureus [25]): 32 mm; inhibition [26]: Active; MIC (Escherichia coli [27]): 1 µg/mL (≈ 3.4 µM); fractional inhibitory concentration index (FICI) [28]: 0.2 |
